Laboratory results as given in ChEMBL document CHEMBL4257504, “Tricyclic xanthine derivatives containing a basic substituent: adenosine receptor affinity and drug-related properties” (Medchemcomm, 2018).
Values after ≈ are worked out from the molar mass of the structure shown.

Key:
Adenosine receptor A1 = target: T1, Adenosine receptor A1 (Rattus norvegicus, UniProt P25099); experiment: Displacement of [3H]CCPA from adenosine A1 receptor in rat brain cortical membranes; assay type: cell membranes
T1 sequence (P25099 whole entry): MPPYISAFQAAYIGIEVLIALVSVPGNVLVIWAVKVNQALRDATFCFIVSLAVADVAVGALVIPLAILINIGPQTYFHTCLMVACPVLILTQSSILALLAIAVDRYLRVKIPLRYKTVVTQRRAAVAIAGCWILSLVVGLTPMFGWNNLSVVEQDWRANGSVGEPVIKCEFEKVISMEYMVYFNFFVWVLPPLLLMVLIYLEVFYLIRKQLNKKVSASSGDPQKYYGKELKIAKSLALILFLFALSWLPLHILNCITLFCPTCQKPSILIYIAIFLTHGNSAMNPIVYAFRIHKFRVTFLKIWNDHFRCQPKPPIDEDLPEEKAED
Procedure, shortened: (§1)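 Membrane radioligand binding: A1 in rat brain cortical membranes and A2A in rat brain striatal membranes, with human A1 and A2A in recombinant CHO cell membranes. Radioligands are [3H]CCPA for A1 and [3H]MSX-2 for A2A. Full concentration-inhibition curves use six to ten concentrations spanning three orders of magnitude, with at least three independent experiments.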

[1] = Solubility of compound in water after over night incubation by UV spectroscopic method; assay type: physicochemical
Procedure, shortened: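 Compound (10 mg, basic form) is suspended in 2 mL water, boiled 5 min, left overnight at 20 °C and filtered. The filtrate is diluted 10–80-fold in MeOH and read by UV in 90% MeOH/H2O. Concentration comes from seven-point standard curves (10^-3 to 10^-1 mg/mL) by linear regression, multiplied by the dilution factor.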

Adenosine receptor A2b [2] = target: T2, Adenosine receptor A2b (Homo sapiens, UniProt P29275); experiment: Displacement of [3H]PSB-603 from human adenosine A2B receptor expressed in CHO cell membranes
T2 sequence (P29275 whole entry): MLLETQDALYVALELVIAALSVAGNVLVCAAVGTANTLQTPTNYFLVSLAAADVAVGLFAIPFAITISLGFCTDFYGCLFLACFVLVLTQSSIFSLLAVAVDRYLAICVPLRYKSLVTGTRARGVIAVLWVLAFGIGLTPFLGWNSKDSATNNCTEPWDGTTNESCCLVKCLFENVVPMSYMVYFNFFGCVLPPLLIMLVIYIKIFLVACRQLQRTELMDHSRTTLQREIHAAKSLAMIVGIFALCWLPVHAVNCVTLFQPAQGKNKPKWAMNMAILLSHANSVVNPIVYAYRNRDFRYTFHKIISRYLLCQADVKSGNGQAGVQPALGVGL

Adenosine receptor A3 = target: T3, Adenosine receptor A3 (Homo sapiens, UniProt P0DMS8); experiment: Displacement of [3H]PSB-11 from human adenosine A3 receptor expressed in CHO cell membranes
T3 sequence (P0DMS8 whole entry): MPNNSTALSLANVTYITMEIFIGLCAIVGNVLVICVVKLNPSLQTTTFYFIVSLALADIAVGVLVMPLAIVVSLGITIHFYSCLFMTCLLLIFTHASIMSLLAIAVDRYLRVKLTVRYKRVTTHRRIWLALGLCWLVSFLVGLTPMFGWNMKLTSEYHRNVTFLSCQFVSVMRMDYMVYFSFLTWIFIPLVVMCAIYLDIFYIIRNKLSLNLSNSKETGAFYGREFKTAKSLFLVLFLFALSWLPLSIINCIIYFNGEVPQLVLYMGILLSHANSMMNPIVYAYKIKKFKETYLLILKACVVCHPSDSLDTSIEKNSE
Procedure, shortened: (§2)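 Membranes from CHO cells recombinantly expressing human A2B or A3 receptor. Radioligands are [3H]PSB-603 for A2B and [3H]PSB-11 for A3. Competition curves use six to ten test-compound concentrations spanning three orders of magnitude, with at least three independent experiments.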

Adenosine receptor A2a = Adenosine receptor A2a (Rattus norvegicus, UniProt P30543); experiment: Displacement of [3H]MSX-2 from adenosine A2A receptor in rat brain striatal membranes; assay type: cell membranes, Striatum, Membrane; procedure, shortened: as §1
[3] = target: T4, Adenosine receptor A3 (Homo sapiens) (UniProt P0DMS8); experiment: Displacement of [3H]PSB-11 from human adenosine A3 receptor expressed in CHO cell membranes at 1 uM relative to control
T4 sequence (whole entry): T3 sequence (P0DMS8 whole entry)

Adenosine receptor A2b [4] = target: T2, Adenosine receptor A2b; experiment: […] from human adenosine A2B receptor expressed in CHO cell membranes; conditions: in the assay text read “[3H]PSB-603” for “[3H]PSB-602”; procedure, shortened: as §2
[5] = target: T5, Adenosine receptor A2b (Homo sapiens) (UniProt P29275); experiment: Displacement of [3H]PSB-603 from human adenosine A2B receptor expressed in CHO cell membranes at 1 uM relative to control
T5 sequence (whole entry): T2 sequence (P29275 whole entry)

[6] = target: T6, Adenosine receptor A1 (Rattus norvegicus) (UniProt P25099); experiment: Displacement of [3H]CCPA from adenosine A1 receptor in rat brain cortical membranes at 1 uM relative to control; assay type: cell membranes
T6 sequence (whole entry): T1 sequence (P25099 whole entry)

[7] = (§3) Drug level in rat liver microsomes treated with 2-(4-(2-(1,3-Dibutyl-2,4-dioxo-1,2,3,4,7,8-hexahydropyrimido[2,1-f]purin-9(6H)-yl)ethyl)phenoxy)-N-(3-(diethylamino)propyl)-acetamide at 50 uM preincubated for 5 mins followed by addition of NADPH regenerating system and measured after 120 mins by UPLC/MS analysis; assay type: ADME, microsome; conditions: 2 h
Procedure, shortened: (§4)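 Incubations use pooled human (adult male and female) or rat liver microsomes at 1 mg/ml in 0.1 M Tris-HCl pH 7.4 with compound at 50 μM. After 5 min preincubation at 37 °C, an NADPH regenerating system is added to start the reaction. Cold methanol stops it at 120 min; samples are centrifuged and the supernatant analysed by UPLC/MS.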

[8] = as §3, with “in human” for “in rat”; assay type: ADME, microsome; conditions: 2 h; procedure, shortened: as §4
[9] = target: Adenosine receptor A2a (Rattus norvegicus) (UniProt P30543); experiment: Displacement of [3H]MSX-2 from adenosine A2A receptor in rat brain striatal membranes at 1 uM relative to control; assay type: cell membranes; conditions: Striatum, Membrane
Chain of Adenosine receptor A2a (Rattus norvegicus) (P30543 whole entry): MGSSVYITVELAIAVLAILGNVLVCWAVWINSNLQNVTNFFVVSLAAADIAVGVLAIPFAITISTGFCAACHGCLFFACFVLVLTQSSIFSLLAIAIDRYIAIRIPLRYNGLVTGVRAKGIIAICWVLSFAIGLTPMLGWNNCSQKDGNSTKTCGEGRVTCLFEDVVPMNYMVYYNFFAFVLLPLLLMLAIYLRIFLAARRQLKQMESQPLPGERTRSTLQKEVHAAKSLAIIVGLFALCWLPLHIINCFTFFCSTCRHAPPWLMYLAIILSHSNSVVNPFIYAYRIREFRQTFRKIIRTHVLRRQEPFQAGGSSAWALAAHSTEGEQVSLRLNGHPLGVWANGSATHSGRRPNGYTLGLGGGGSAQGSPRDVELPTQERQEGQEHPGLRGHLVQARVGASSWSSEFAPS

Chain of Adenosine receptor A2a (P30543 whole entry): as above

Compound | Ki (Adenosine receptor A1) | solubility [1] | Ki (Adenosine receptor A2b [2]) | Ki (Adenosine receptor A3) | Ki (Adenosine receptor A2a) | inhibition [3] | Ki (Adenosine receptor A2b [4]) | inhibition [5] | inhibition [6] | Drug metabolism [7] | Drug metabolism [8] | inhibition [9]
CCCCn1c(=O)c2c(nc3n2CCCN3CCc2ccc(OCC(=O)NCCN(CC)CC)cc2)n(CCCC)c1=O | 0.0507 µM | 189 µM (≈ 113 µg/mL) | 0.113 µM | 0.155 µM | 0.242 µM |  |  |  |  |  |  | 
CCCCn1c(=O)c2c(nc3n2CCCN3CCc2ccc(OCC(=O)NCc3ccc(Cl)cc3)cc2)n(CCCC)c1=O | 0.593 µM |  |  | > 1 µM | 7.31 µM | 23% | > 1 µM | 31% |  |  |  | 
CCCn1c(=O)c2c(nc3n2CCCN3CCc2ccc(OCC(=O)NCCCN3CCCC3)cc2)n(CCC)c1=O | 0.146 µM |  |  | > 1 µM | 0.32 µM | 33% | 0.452 µM |  |  |  |  | 
CCCn1c(=O)c2c(nc3n2CCCN3CCc2ccc(OCC(=O)NCCN(CC)CC)cc2)n(CCC)c1=O | 0.12 µM | 1080 µM (≈ 615 µg/mL) |  | 0.508 µM | 0.271 µM |  | 0.179 µM |  |  |  |  | 
CCCn1c(=O)c2c(nc3n2CCCN3CCc2ccc(OCC(=O)NCc3ccccc3)cc2)n(CCC)c1=O | > 10 µM |  |  | > 1 µM | 3.23 µM | 34% | > 1 µM | 22% | 26% |  |  | 
CCCn1c(=O)c2c(nc3n2CCCN3CCc2ccc(OCC(=O)NCc3ccc(F)cc3)cc2)n(CCC)c1=O | > 10 µM |  |  | > 1 µM | 1.36 µM | 41% | > 1 µM | 31% | 37% |  |  | 
CCCn1c(=O)c2c(nc3n2CCCN3CCc2ccc(OCC(=O)NCCCn3ccnc3)cc2)n(CCC)c1=O | 0.605 µM |  |  | 1 µM | 0.637 µM |  | 0.862 µM |  |  |  |  | 
CCCCn1c(=O)c2c(nc3n2CCCN3CCc2ccc(OCC(=O)NCCc3ccccn3)cc2)n(CCCC)c1=O | 0.382 µM |  |  | > 1 µM | 1.07 µM | 44% | > 1 µM | 39% |  |  |  | 
CCCCn1c(=O)c2c(nc3n2CCCN3CCc2ccc(OCC(=O)NCCCNCC)cc2)n(CCCC)c1=O |  |  |  |  |  |  |  |  |  | Metabolite_Detected | Metabolite_Detected | 
CCCCn1c(=O)c2c(nc3n2CCCN3CCc2ccc(OCC(=O)NCc3ccc(F)cc3)cc2)n(CCCC)c1=O | 1.01 µM |  |  | > 1 µM | > 10 µM | 40% | > 1 µM | 43% |  |  |  | 32%
CCCn1c(=O)c2c(nc3n2CCCN3CCc2ccc(OCC(=O)NCCCNC3CCCCC3)cc2)n(CCC)c1=O | 0.145 µM |  | 0.306 µM | 0.458 µM | 0.335 µM |  |  |  |  |  |  | 
CCCCn1c(=O)[nH]c2nc3n(c2c1=O)CCCN3CCc1ccc(OCC(=O)NCCCN(CC)CC)cc1 |  |  |  |  |  |  |  |  |  | Metabolite_Detected |  | 
CCCCn1c(=O)c2c(nc3n2CCCN3CCc2ccc(OCC(=O)NCCc3ccc(S(N)(=O)=O)cc3)cc2)n(CCCC)c1=O | > 10 µM |  |  | > 1 µM | 2.27 µM | 23% | > 1 µM | 31% | 27% |  |  | 
CCCCn1c(=O)c2c(nc3n2CCCN3CCc2ccc(OCC(=O)NCc3ccccc3)cc2)n(CCCC)c1=O | 0.32 µM |  |  | 0.602 µM | 1.29 µM |  | 0.578 µM |  |  |  |  | 
CCCn1c(=O)c2c(nc3n2CCCN3CCc2ccc(OCC(=O)NCc3ccc(Cl)cc3)cc2)n(CCC)c1=O | > 10 µM |  |  | 1.09 µM | > 10 µM |  | > 1 µM | -4% | 18% |  |  | 24%
CCCCn1c(=O)c2c(nc3n2CCCN3CCc2ccc(OCC(=O)NCc3cccc(OC)c3)cc2)n(CCCC)c1=O | 1.59 µM |  |  | > 1 µM | 1.63 µM | 41% | > 1 µM | 41% |  |  |  | 
CCCCn1c(=O)c2c(nc3n2CCCN3CCc2ccc(OCC(=O)NCCCn3ccnc3)cc2)n(CCCC)c1=O | 0.194 µM |  |  | 0.868 µM | 0.569 µM |  | 0.275 µM |  |  |  |  | 
CCCn1c(=O)c2c(nc3n2CCCN3CCc2ccc(OCC(=O)NCCN3CCOCC3)cc2)n(CCC)c1=O | 0.509 µM |  |  | > 1 µM | 1.12 µM | 21% | 0.911 µM |  |  |  |  | 
CCCCn1c(=O)c2c(nc3n2CCCN3CCc2ccc(OCC(=O)NCCCNC3CCCCC3)cc2)n(CCCC)c1=O | 0.118 µM |  |  | 0.353 µM | 1.25 µM |  | 0.215 µM |  |  |  |  | 
CCCn1c(=O)c2c(nc3n2CCCN3CCc2ccc(OCC(=O)NCCN3CCCC3)cc2)n(CCC)c1=O | 0.113 µM |  | 0.193 µM | 0.509 µM | 0.551 µM |  |  |  |  |  |  | 
CCCCn1c(=O)c2c(nc3n2CCCN3CCc2ccc(OCC(=O)NCCN3CCOCC3)cc2)n(CCCC)c1=O | 0.181 µM |  |  | > 1 µM | 0.671 µM | 46% | 0.298 µM |  |  |  |  | 
CCCn1c(=O)c2c(nc3n2CCCN3CCc2ccc(OCC(=O)NCCc3ccccn3)cc2)n(CCC)c1=O | 0.563 µM |  |  | > 1 µM | 1.36 µM | 31% | > 1 µM | 39% |  |  |  | 
CCCCn1c(=O)n(CCC(C)O)c(=O)c2c1nc1n2CCCN1CCc1ccc(OCC(=O)NCCCN(CC)CC)cc1 (stereo not given) |  |  |  |  |  |  |  |  |  | Metabolite_Detected | Metabolite_Detected | 
CCCn1c(=O)c2c(nc3n2CCCN3CCc2ccc(OCC(=O)NCCc3ccc(S(N)(=O)=O)cc3)cc2)n(CCC)c1=O | 10 µM |  |  | > 1 µM | 1.87 µM | 28% | > 1 µM | 30% | 45% |  |  | 
CCCCn1c(=O)c2c(nc3n2CCCN3CCc2ccc(OCC(=O)NCc3cccc(Cl)c3)cc2)n(CCCC)c1=O | 0.684 µM |  |  | > 1 µM | 6.52 µM | 42% | > 1 µM | 18% |  |  |  | 
CCCn1c(=O)c2c(nc3n2CCCN3CCc2ccc(OCC(=O)NCCCN(CC)CC)cc2)n(CCC)c1=O | 0.136 µM | 823 µM (≈ 479 µg/mL) | 0.34 µM | > 1 µM | 0.303 µM | 36% |  |  |  |  |  | 
CCCn1c(=O)c2c(nc3n2CCCN3CCc2ccc(OCC(=O)NCc3cccc(Cl)c3)cc2)n(CCC)c1=O | 1.37 µM |  |  | 0.572 µM | 0.807 µM |  | > 1 µM | 22% |  |  |  | 
CCCn1c(=O)c2c(nc3n2CCCN3CCc2ccc(OCC(=O)NCc3cccc(OC)c3)cc2)n(CCC)c1=O | > 10 µM |  |  | > 1 µM | > 10 µM | 28% | > 1 µM | 39% | 22% |  |  | 37%
